Data from ChEMBL document CHEMBL1130213, “Synthesis and pharmacological characterization of aminocyclopentanetricarboxylic acids: new tools to discriminate between metabotropic glutamate receptor subtypes” (J Med Chem, 1997).

How the values were obtained:
[1] = target: T1, Metabotropic glutamate receptor 2 (Homo sapiens, UniProt Q14416); assay: Agonist activity against Metabotropic glutamate receptor 2 expressed in HEK 293 cells was evaluated by measuring total inositol phosphate accumulation; assay type: functional, cell-based, HEK293
Method in brief: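 HEK 293 cells in DMEM with 10% fetal calf serum, electroporated with receptor plasmid (mGluR1a 0.3 μg, or mGluR2 2 μg co-expressed with Gqi9). Cells labeled overnight with [3H]myo-inositol, then stimulated 30 min with agonist in 10 mM LiCl. IP produced expressed over membrane radioactivity. Basal taken with glutamate pyruvate transaminase (1 unit/mL) plus 2 mM pyruvate. EC50 from logistic fit; triplicates.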
Target sequence in this assay (Q14416 whole entry): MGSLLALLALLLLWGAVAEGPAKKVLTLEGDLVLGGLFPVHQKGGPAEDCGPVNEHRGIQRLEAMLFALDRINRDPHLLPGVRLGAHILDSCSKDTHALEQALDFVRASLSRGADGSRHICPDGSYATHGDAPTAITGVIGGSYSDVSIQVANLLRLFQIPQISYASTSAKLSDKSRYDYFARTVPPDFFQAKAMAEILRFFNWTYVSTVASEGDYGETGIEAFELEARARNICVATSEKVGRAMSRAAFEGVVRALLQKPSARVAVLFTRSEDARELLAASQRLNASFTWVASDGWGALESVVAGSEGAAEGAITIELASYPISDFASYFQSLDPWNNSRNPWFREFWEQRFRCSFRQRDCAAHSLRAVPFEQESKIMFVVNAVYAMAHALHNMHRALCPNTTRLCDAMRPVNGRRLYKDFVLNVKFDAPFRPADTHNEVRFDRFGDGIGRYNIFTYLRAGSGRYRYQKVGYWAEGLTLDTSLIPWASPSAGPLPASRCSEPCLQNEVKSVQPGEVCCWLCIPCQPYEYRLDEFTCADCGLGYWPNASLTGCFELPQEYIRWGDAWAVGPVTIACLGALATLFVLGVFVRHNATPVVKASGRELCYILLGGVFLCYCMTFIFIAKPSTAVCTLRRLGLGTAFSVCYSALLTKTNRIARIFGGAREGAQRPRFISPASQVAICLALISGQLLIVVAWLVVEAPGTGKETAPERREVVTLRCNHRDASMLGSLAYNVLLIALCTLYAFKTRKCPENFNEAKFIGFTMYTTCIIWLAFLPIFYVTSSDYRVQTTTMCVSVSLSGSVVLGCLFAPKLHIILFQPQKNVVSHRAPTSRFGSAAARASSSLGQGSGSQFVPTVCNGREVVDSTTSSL

[2] = target: T1, Metabotropic glutamate receptor 2; assay: Antagonist activity against Metabotropic glutamate receptor 2 expressed in HEK 293 cells was evaluated by measuring total inositol phosphate accumulation; No effect at 1 mM; assay type: functional, cell-based; settings: HEK293
Target sequence in this assay (Q14416 19-872 limits assumed): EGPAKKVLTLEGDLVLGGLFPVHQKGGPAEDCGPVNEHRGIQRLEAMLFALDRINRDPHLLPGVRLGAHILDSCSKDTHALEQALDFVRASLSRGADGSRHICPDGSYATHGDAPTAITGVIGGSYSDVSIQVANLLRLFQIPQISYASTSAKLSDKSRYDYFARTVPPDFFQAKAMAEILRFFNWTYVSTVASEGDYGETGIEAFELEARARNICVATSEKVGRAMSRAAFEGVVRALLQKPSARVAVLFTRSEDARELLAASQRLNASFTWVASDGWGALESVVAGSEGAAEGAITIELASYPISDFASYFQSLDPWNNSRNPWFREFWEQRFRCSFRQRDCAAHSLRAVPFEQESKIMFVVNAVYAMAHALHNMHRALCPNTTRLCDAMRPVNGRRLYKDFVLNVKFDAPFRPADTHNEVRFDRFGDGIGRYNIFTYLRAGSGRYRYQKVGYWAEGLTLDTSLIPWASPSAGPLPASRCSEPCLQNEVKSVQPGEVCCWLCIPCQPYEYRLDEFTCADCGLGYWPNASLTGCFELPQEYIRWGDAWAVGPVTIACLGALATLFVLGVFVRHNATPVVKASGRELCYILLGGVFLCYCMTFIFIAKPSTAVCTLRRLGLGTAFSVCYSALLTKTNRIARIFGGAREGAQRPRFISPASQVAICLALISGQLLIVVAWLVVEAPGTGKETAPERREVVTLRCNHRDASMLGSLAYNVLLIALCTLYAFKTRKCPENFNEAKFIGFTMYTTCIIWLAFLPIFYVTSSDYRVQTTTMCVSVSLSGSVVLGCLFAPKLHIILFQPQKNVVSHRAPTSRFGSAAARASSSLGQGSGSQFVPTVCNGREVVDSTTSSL

[3] = target: T1, Metabotropic glutamate receptor 2; assay: Agonist activity against Metabotropic glutamate receptor 2 expressed in HEK 293 cells was evaluated by measuring total inositol phosphate accumulation; No effect at 1 mM; assay type: functional, cell-based; settings: hek293
Target sequence in this assay (Q14416 whole entry): as the sequence (Q14416 whole entry) above

[4] = target: Metabotropic glutamate receptor 1 (Homo sapiens, UniProt Q13255); assay: Agonist activity against Metabotropic glutamate receptor 1 expressed in HEK 293 cells was evaluated by measuring total inositol phosphate accumulation; No effect at 1 mM; assay type: functional, cell-based; settings: hek293
Chain of Metabotropic glutamate receptor 1 (Q13255 whole entry): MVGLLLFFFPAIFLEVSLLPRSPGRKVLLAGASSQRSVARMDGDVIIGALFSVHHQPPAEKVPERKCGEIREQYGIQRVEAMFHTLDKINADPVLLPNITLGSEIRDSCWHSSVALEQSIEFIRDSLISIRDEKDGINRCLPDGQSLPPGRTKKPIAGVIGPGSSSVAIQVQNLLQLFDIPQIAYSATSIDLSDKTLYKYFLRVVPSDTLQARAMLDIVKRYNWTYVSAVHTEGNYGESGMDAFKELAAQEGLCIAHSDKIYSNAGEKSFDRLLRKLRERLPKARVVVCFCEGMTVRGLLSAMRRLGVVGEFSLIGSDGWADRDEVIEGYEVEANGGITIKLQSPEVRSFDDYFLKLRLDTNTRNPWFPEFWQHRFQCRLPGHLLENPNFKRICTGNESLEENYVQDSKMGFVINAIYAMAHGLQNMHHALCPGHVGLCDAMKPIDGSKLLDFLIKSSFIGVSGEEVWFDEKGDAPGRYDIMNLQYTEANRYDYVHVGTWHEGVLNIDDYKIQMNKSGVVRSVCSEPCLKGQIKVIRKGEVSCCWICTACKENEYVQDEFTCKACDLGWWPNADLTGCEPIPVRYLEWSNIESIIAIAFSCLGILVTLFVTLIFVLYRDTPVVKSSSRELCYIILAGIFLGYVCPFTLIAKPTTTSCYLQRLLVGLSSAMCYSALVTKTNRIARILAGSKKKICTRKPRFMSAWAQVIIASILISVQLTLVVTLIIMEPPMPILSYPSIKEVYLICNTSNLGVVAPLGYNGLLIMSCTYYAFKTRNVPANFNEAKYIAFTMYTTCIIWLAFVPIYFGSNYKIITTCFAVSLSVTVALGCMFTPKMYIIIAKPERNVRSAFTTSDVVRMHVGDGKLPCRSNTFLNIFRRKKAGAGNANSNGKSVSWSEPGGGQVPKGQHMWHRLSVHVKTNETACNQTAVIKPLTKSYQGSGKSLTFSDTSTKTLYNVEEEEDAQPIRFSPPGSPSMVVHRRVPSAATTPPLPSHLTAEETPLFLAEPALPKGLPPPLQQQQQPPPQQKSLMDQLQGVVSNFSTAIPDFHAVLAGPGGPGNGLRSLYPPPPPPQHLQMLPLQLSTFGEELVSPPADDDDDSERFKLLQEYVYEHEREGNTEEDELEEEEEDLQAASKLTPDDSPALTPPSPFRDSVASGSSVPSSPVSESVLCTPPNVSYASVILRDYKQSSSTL

[5] = target: T2, Metabotropic glutamate receptor 4 (Homo sapiens, UniProt Q14833); assay: Agonist activity against Metabotropic glutamate receptor 4 expressed in HEK 293 cells was evaluated by measuring total inositol phosphate accumulation; assay type: functional, cell-based, HEK293
T2 sequence (Q14833 whole entry): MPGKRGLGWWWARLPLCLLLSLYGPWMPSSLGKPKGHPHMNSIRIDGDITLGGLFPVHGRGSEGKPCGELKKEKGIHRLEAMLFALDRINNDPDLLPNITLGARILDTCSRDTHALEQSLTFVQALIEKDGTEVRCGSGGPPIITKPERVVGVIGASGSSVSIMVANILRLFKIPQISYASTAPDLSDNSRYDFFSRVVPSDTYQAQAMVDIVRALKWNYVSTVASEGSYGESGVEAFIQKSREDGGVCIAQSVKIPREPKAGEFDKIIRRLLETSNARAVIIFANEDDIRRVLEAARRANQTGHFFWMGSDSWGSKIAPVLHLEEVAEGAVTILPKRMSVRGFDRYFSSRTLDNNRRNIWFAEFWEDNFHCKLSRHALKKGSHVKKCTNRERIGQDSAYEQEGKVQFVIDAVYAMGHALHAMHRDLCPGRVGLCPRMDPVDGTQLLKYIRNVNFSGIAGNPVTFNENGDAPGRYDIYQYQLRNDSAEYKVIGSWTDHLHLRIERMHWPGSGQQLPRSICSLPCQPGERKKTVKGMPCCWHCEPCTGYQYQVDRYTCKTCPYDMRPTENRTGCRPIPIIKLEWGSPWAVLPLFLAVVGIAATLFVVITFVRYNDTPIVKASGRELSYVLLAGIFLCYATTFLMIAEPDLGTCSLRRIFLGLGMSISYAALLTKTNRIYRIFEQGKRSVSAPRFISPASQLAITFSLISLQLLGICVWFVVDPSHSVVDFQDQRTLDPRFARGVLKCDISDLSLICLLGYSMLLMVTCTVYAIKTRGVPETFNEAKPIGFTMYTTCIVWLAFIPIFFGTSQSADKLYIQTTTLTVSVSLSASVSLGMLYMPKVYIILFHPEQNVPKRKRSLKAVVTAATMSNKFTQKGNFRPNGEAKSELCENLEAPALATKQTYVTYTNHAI

[6] = target: T2, Metabotropic glutamate receptor 4; assay: Agonist activity against Metabotropic glutamate receptor 4 expressed in HEK 293 cells was evaluated by measuring total inositol phosphate accumulation; No effect at 1 mM; assay type: functional, cell-based; settings: hek293

## N[C@]1(C(=O)O)CC[C@H](C(=O)O)C1
[1]
  EC50: 110 µM

## N[C@@]1(C(=O)O)C[C@H](C(=O)O)[C@H](C(=O)O)C1
[2]
  Kb: No effect
[3]
  EC50: No effect
[4]
  EC50: No effect
[5]
  EC50: 7.2 µM

## N[C@@]1(C(=O)O)CC[C@H](C(=O)O)C1
[1]
  EC50: 13 µM

## N[C@@]1(C(=O)O)CC[C@@H](C(=O)O)C1
[1]
  EC50: 18 µM

## N[C@]1(C(=O)O)CC[C@@H](C(=O)O)C1
[6]
  EC50: No effect
[1]
  EC50: > 1000 µM

## NC1(C(=O)O)C[C@H](C(=O)O)[C@@H](C(=O)O)C1
[3]
  EC50: No effect
[4]
  EC50: No effect
[5]
  EC50: 8.8 µM

## NC1(C(=O)O)C[C@@H](C(=O)O)[C@H](C(=O)O)C1
[3]
  EC50: No effect
[6]
  EC50: No effect
[4]
  EC50: No effect

## N[C@]1(C(=O)O)C[C@H](C(=O)O)[C@H](C(=O)O)C1
[3]
  EC50: No effect
[6]
  EC50: No effect
[4]
  EC50: No effect

## NC1(C(=O)O)CC(C(=O)O)C(C(=O)O)C1 (racemic)
[3]
  EC50: No effect
[4]
  EC50: No effect
[5]
  EC50: 40 µM
